Source: ChEMBL document CHEMBL1122887, “Structure-activity studies on the N-terminal region of growth hormone releasing factor” (1985)

Columns and labels:
Format in all cases: functional
[1] = tested on: Rattus norvegicus; experiment: Percent growth hormone releasing activity in anesthetized rat relative to hpGRF (1-29)NH2
Procedure, shortened: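 In pentobarbital-anesthetized male Charles River rats (6–9/group), two subcutaneous analogue doses and GRF(1-29)NH₂ reference doses were given. Plasma GH was measured by radioimmunoassay in jugular blood taken 15 min post-injection. Relative potency with 95% confidence limits came from a four-point assay design by Pugsley's method. Not active means no activity at the doses tested.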

[2] = tested on: Rattus norvegicus; experiment: Effect on plasma growth hormone in anesthetized rat at a dose of 1 ug/100 g of body weight
Procedure, shortened: (§1)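 Male Charles River rats (175–350 g) anesthetized with sodium pentobarbital (6 mg/100 g body wt); 30 min later, 6–9 per group received a single subcutaneous 0.5-mL injection of saline, GRF(1-29)NH₂ reference, or one of two analogue doses. Jugular vein blood was drawn 15 min post-injection, and plasma GH was measured by radioimmunoassay, reported as ng/mL ± SE.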

[3] = tested on: Rattus norvegicus; experiment: Effect on plasma growth hormone in anesthetized rat at a dose of 0.4 ug/100 g of body weight; procedure, shortened: as §1

Q: Which results are given for `CC[C@H](C)[C@H](NC(=O)[C@H](C)NC(=O)[C@H](CC(=O)O)NC(=O)[C@@H](C)NC(=O)[C@H](Cc1ccc(O)cc1)NC(C)=O)C(=O)N[C@@H](Cc1ccccc1)C(=O)N[C@H](C(=O)N[C@@H](CC(N)=O)C(=O)N[C@@H](CO)C(=O)N[C@@H](Cc1ccc(O)cc1)C(=O)N[C@@H](CCCN=C(N)N)C(=O)N[C@@H](CCCCN)C(=O)N[C@H](C(=O)N[C@@H](CC(C)C)C(=O)NCC(=O)N[C@@H](CCC(N)=O)C(=O)N[C@@H](CC(C)C)C(=O)N[C@@H](CO)C(=O)N[C@@H](C)C(=O)N[C@@H](CCCN=C(N)N)C(=O)N[C@@H](CCCCN)C(=O)N[C@@H](CC(C)C)C(=O)N[C@@H](CC(C)C)C(=O)N[C@@H](CCC(N)=O)C(=O)N[C@@H](CC(=O)O)C(=O)N[C@H](C(=O)N[C@@H](CCSC)C(=O)N[C@@H](CO)C(=O)N[C@@H](CCCN=C(N)N)C(N)=O)[C@@H](C)CC)C(C)C)[C@@H](C)O`?
A: Activity [1]: 2558%; Activity [2]: 2496 ng/mL; Activity [3]: 1300 ng/mL
